Screens from PubChem.
MT stabilize HCS: microtubule stabilization, imaging screen | actives 0.83% (n = 200,000) | HeLa tubulin immunostaining HCS, 24 h; share of cells brighter than vehicle mean+2SD | % tubulin-high responders, % at 10 µM | AID 2205;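 active = plate Z-score above 3 for both tubulin-high and condensed-nucleus cell shares, with cell loss under 80%, at 10 µM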;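 note: anti alpha tubulin signal scored within the nucleus-defined area of each cell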
bCat nuc transl: alters nuclear translocation of beta-catenin in HeLa cells; immunofluorescence imaging; nuclear translocation activity, % at 5 µM; actives 0.3% (n = 190,000); AID 1665;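 active = nuclear translocation activity above 50% at 5 µM, with a well cell count of 50 or more; inconclusive = wells under 50 cells across six images, flagged as toxic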;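 note: per-cell ratio of nuclear to cytoplasmic median beta-catenin stain intensity; plate controls were DMSO negative control for no effect and GSK-3 inhibitor IX positive control for full effect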
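test system = HeLa cells, endogenous beta-catenin | dosing = single 5 µM dose plus 0.02–20 µM confirmation series | times = compound treatment 24 h, 37°C, 5% CO2 | technique = beta-catenin immunofluorescence imaging with DAPI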
Rad51 HR inh: Rad51 (human) homologous recombination inhibition | Q06609 | hRad51 DNA strand exchange, fluorescence dequenching | inhibition, % at 10 µM | actives 0.085% (n = 200,000) | AID 1385;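 active = inhibition above 40% at the single screening dose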;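 note: 0% = DMSO control wells and 100% = blanks with heterologous ssDNA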
Target sequence (Q06609 whole entry, looked up): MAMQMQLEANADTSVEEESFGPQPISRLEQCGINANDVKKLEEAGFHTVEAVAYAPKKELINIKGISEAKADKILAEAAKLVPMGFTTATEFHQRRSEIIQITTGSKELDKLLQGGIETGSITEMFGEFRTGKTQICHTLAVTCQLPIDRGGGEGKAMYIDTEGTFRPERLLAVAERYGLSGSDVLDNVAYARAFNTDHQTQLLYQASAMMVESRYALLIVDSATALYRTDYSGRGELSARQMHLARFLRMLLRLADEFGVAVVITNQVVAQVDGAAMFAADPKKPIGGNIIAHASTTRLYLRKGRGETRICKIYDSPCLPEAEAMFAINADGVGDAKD
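Assay system: Human Rad51 nucleoprotein filaments preassembled on unlabelled ssDNA | Reagent: Donor/quencher-labelled 47-bp dsDNA substrate | Doses: One concentration, 10 µM final | Times: 37 °C 15-min filament assembly, 30-min compound preincubation, 15-min exchange | Technique: Fluorescein emission 520 nm, excitation 485 nm | Benchmarks: Plate control and blank wells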
Dynein cargo inh: dynein cargo transport inhibition; 3617.4 mouse cells, GR-EGFP nuclear translocation imaging; test concentration mostly 20 µM; stimulated with dexamethasone, 1 µM; hits give low values; z-score, hits read low; actives 0.47% (n = 220,000); AID 1381;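 active = plate z-score of nuclear minus cytoplasmic receptor signal below a set negative limit, without overly bright fluorescence or cell loss, cut at about -3.5 in these data, passing the limit was not always enough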;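 note: z-score of nuclear minus cytoplasmic ring GR-EGFP intensity difference per well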
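medium = tetracycline-free induction medium containing charcoal-stripped FBS | also added = 1.0 µM final dexamethasone stimulus | schedule = 48 h induction, 1 h compound, 30 min dex at 37 °C | technique = fixed, Hoechst-stained cells imaged at 10x for EGFP | measure = GR-EGFP nuclear translocation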
TbHK1 inh: blocks Trypanosoma brucei hexokinase 1 activity. recombinant TbHK1, G6PDH-coupled NADH A340. inhibition, % at 10 µM. actives 0.11% (n = 220,000). AID 1430;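 active = inhibition of 50% or more in the single-dose primary screen; inactive = inhibition below 50%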
Dynein inh conf: dynein cargo transport inhibition, confirmation; calls only at 20 µM; shares compounds with Dynein cargo inh; 3617.4 GR-EGFP nuclear translocation imaging, dexamethasone-induced; actives 69% (n = 1,000);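 active = inhibition of receptor movement into the nucleus at or above a set limit in both runs, with normal cell brightness and cell count; inconclusive = limit reached in only one run, brightness and count normal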;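 note: dexamethasone at 1 µM final in well for 30 min; nuclear minus cytoplasmic GR-EGFP mean intensity difference in channel 2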
G6PDH ctr: counter-screen for TbHK1 inhibitors: Leuconostoc G6PDH inhibition; actives 7% (n = 210); shares compounds with TbHK1 inh; AID 2516; purified G6PDH, NADH absorbance, 1 h; inhibition, % at 10 µM;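 active = at least 50% inhibition in the glucose-6-phosphate dehydrogenase coupled counterscreen; inconclusive = no clear call, values can overlap the other calls; inactive = inhibition below 50%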
TbHK1 rescreen: confirmation of Trypanosoma brucei hexokinase 1 inhibitors. shares compounds with TbHK1 inh. recombinant TbHK1, G6PDH-coupled NADH A340 absorbance. inhibition, % at 10 µM. actives 10% (n = 210). AID 2560;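 active = inhibition of at least 50% in both of the two screening runs; inconclusive = at least 50% in one run, below 50% in the other; inactive = inhibition below 50% in both runs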;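 note: 0% and 100% set by the maximum and minimum signal control wells on each plate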
Numbers without * were called inactive; i = inactive; u = inconclusive; x = no result given; + = active, no number. Sampled rows, rich in hits. Any-hit rate of the full collection: about 1.5%.

SMILES	MT stabilize HCS	bCat nuc transl	Rad51 HR inh	Dynein cargo inh	TbHK1 inh	Dynein inh conf	others
Cc1c(C=C2C(=O)NC(=O)NC2=O)c(=O)n(-c2ccccc2)n1C	4	-1	-8	0.74	10	x
CNC(=O)Oc1cccc2ccccc12	x	1	-21	-0.09	-2	x
Cc1nn(Cc2ccccc2)c(C)c1C=C1C(=O)NC(=S)NC1=O	5	-2	-3	-4.7*	39	i
O=c1c2ccccc2[se]n1-c1ccccc1	3	3	-3	0.61	91*	x	G6PDH ctr=2;TbHK1 rescreen=90*
CCn1nc(-c2ccccc2)nc2c(=O)n(C)c(=O)nc1-2	3	0	-31	-2.2	69*	x	G6PDH ctr=34;TbHK1 rescreen=38
CC1(C)C[C@H]2C=C(C=O)[C@]3(C=O)C[C@]3(C)[C@H]2C1	4	5	3	-5.1	-1	+
CCN(CC)c1ccc(/C=N/c2sc3c(c2C#N)C2CCN3CC2)c(O)c1	4	18	i	-3.7	-15	+
CNc1cc(Cl)c2nonc2c1[N+](=O)[O-]	4	-4	-2	-7*	4	u
N#CC(C#N)=Cc1ccc(C=C(C#N)C#N)cc1	x	1	-3	-4.3*	3	u
O=c1c2ccccc2nc(-c2ccccc2)n1-c1ccccc1	x	-1	-8	-0.2	-11	x
COc1ccc(OC)c(N2C(=O)NC(=O)/C(=C/c3ccc([N+](=O)[O-])s3)C2=O)c1	2	1	10	-5.3*	-12	+
CN1C[C@@H]2C[C@@H](c3cccn3-c3ccccn3)N3CCC[C@@]23C1=O	3	-3	6	-0.21	5	x
O=C(c1ccc2c(c1)OCO2)C1CCCN(Cc2ccccn2)C1 (stereo unspecified)	3	0	-5	-1.5	2	x
COc1cccc(C2CC3C(=O)C=CC2N3Cc2ccccc2)c1 (stereo unspecified)	7	-2	-3	-3.8*	-3	+
CN1CCN(c2ccccc2N)CC1	2	1	-13	1.2	-4	x
Cc1cc([N+](=O)[O-])c(Cl)cc1NC(=O)C(C)C	2	1	0	0.99	24	x
